Measured values: PubChem BioAssay AID623966 (The Scripps Research Institute Molecular Screening Center, 2012)
Values joined by “and” are separate entries in the source; they are usually repeats but may differ in a detail not shown here. Equal values may be shown once. Active and inactive are the calls of the source.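 The calls were made as follows: active = compounds that push a bacterial single-strand DNA binding protein off labeled DNA, with IC50 up to 50 micromolar; inactive = the rest.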

Biological target: Single-stranded DNA-binding protein (Escherichia coli (strain K12)) (UniProt P0AGE0)
Experiment: E. coli SSB-ssDNA binding disruption – biochemical, fluorescence polarization, selectivity assay for HCV NS3 helicase inhibitor project, late-stage follow-up (AID 623966)
Details: E. coli SSB / Cy5-dT15 DNA
How it was run: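 System: E. coli SSB (ssDNA-binding protein), Cy5-labelled dT15 DNA; quantity: 20 nM E. coli SSB per well, final; dosing: compound dilution series in DMSO; signal: fluorescence polarization of Cy5 label; evaluation: percent displacement and IC50 from dose-response fits; benchmarks: no-enzyme wells and 200 nM dT20 competitor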

Chain of Single-stranded DNA-binding protein (Escherichia coli (strain K12)) (P0AGE0 whole entry, looked up): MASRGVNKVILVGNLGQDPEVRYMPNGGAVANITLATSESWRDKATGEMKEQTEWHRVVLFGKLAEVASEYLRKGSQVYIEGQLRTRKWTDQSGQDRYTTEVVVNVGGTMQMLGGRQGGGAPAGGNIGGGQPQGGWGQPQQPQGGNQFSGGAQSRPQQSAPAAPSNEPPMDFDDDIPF

Structure (SMILES) | IC50
Cc1ccc2nc(-c3ccc4nc(-c5ccc(NC(=O)c6ccccc6)cc5)sc4c3)sc2c1S(=O)(=O)O | 4 µM
Cc1ccc2nc(-c3ccc4nc(-c5ccc(NC(=O)c6cccc(C(F)(F)F)c6F)cc5)sc4c3)sc2c1S(=O)(=O)O | inactive
Cc1ccc2nc(-c3ccc4nc(-c5ccc(NC(=O)Nc6ccc(C(F)(F)F)cc6)cc5)sc4c3)sc2c1S(=O)(=O)O | 15 µM
Cc1ccc2nc(-c3ccc4nc(-c5ccc(NC(=O)c6cc(C(F)(F)F)cc(C(F)(F)F)c6)cc5)sc4c3)sc2c1S(=O)(=O)O | 36 µM
Cc1ccc2nc(-c3ccc(NC(=O)c4ccc(NC(=O)c5ccccc5)cc4)cc3)sc2c1S(=O)(=O)O | inactive
Cc1ccc2nc(-c3ccc4nc(-c5ccc(NCc6ccccc6)cc5)sc4c3)sc2c1S(=O)(=O)O | 5 µM
Cc1ccc2nc(-c3ccc4nc(-c5ccc(NC(=O)c6ccc7nc(-c8ccc(NC(=O)OCC9c%10ccccc%10-c%10ccccc%109)cc8)sc7c6)cc5)sc4c3)sc2c1S(=O)(=O)O | 5 µM
Cc1ccc2nc(-c3ccc4nc(-c5ccc(NC(=O)c6cccc(Cl)c6)cc5)sc4c3)sc2c1S(=O)(=O)O | > 100 µM (inactive)
Cc1ccc2nc(-c3ccc4nc(-c5ccc(NC(=O)c6ccc(NC(=O)OCC7c8ccccc8-c8ccccc87)cc6)cc5)sc4c3)sc2c1S(=O)(=O)O | > 100 µM (inactive)
Cc1ccc2nc(-c3ccc4nc(-c5ccc(NC(=O)c6ccc(CNC(=O)OCC7c8ccccc8-c8ccccc87)cc6)cc5)sc4c3)sc2c1S(=O)(=O)O | inactive
Cc1ccc2nc(-c3ccc4nc(-c5ccc(NC(=O)c6ccc7ccccc7c6)cc5)sc4c3)sc2c1S(=O)(=O)O | 22 µM and 28 µM
Cc1ccc2nc(-c3ccc4nc(-c5ccc(NC(=O)c6cc(C(F)(F)F)ccc6F)cc5)sc4c3)sc2c1S(=O)(=O)O | 12 µM
Cc1ccc2nc(-c3ccc4nc(-c5ccc(NC(=O)Nc6ccc(F)cc6)cc5)sc4c3)sc2c1S(=O)(=O)O | 11 µM
Cc1ccc2nc(-c3ccc4nc(-c5ccc(NC(=O)c6ccc7nc(-c8ccc(N)cc8)sc7c6)cc5)sc4c3)sc2c1S(=O)(=O)O | 3 µM
Cc1ccc2nc(-c3ccc4nc(-c5ccc(NC(=O)c6cccc7ccccc67)cc5)sc4c3)sc2c1S(=O)(=O)O | 9 µM
Cc1ccc2nc(-c3ccc4nc(-c5ccc(NC(=O)c6ccc(N)cc6)cc5)sc4c3)sc2c1S(=O)(=O)O | 3 µM
Cc1ccc2nc(-c3ccc4nc(-c5ccc(NC(=O)c6ccc(N(C)C)cc6)cc5)sc4c3)sc2c1S(=O)(=O)O | 4 µM
Cc1ccc2nc(-c3ccc4nc(-c5ccc(NC(=O)c6cc(F)ccc6C(F)(F)F)cc5)sc4c3)sc2c1S(=O)(=O)O | 14 µM
Cc1ccc2nc(-c3ccc(NC(=O)c4ccc(NC(=O)Nc5ccccc5)cc4)cc3)sc2c1S(=O)(=O)O | 20 µM
Cc1ccc2nc(-c3ccc4nc(-c5ccc(NC(=O)c6cccc(C(F)(F)F)c6)cc5)sc4c3)sc2c1S(=O)(=O)O | > 100 µM (inactive)
COc1ccc(NC(=O)Nc2ccc(-c3nc4ccc(-c5nc6ccc(C)c(S(=O)(=O)O)c6s5)cc4s3)cc2)cc1 | 4 µM
Cc1ccc2nc(-c3ccc4nc(-c5ccc(NC(=S)Nc6ccccc6)cc5)sc4c3)sc2c1S(=O)(=O)O | 7 µM
Cc1ccc2nc(-c3ccc4nc(-c5ccc(NC(=O)c6ccc(Cl)c(Cl)c6)cc5)sc4c3)sc2c1S(=O)(=O)O | > 100 µM (inactive)
Cc1ccc2nc(-c3ccc4nc(-c5ccc(NC(=O)c6ccc(Br)cc6)cc5)sc4c3)sc2c1S(=O)(=O)O | 27 µM
Cc1ccc2nc(-c3ccc4nc(-c5ccc(NC(=O)c6ccc(Cl)cc6)cc5)sc4c3)sc2c1S(=O)(=O)O | 46 µM

Structure (SMILES) | IC50
Cc1ccc2nc(-c3ccc4nc(-c5ccc(NC(=O)c6ccc(C(C)(C)C)cc6)cc5)sc4c3)sc2c1S(=O)(=O)O | 32 µM
Cc1ccc(NC(=O)Nc2ccc(-c3nc4ccc(-c5nc6ccc(C)c(S(=O)(=O)O)c6s5)cc4s3)cc2)cc1 | 10 µM
Cc1ccc2nc(-c3ccc4nc(-c5ccc(NC(=O)c6ccc(F)cc6)cc5)sc4c3)sc2c1S(=O)(=O)O | 14 µM
Cc1ccc2nc(-c3ccc4nc(-c5ccc(NC(=O)Nc6ccc(Cl)cc6)cc5)sc4c3)sc2c1S(=O)(=O)O | 5 µM
COC(=O)c1ccc(C(=O)Nc2ccc(-c3nc4ccc(-c5nc6ccc(C)c(S(=O)(=O)O)c6s5)cc4s3)cc2)cc1 | 2 µM
Cc1ccc2nc(-c3ccc4nc(-c5ccc(NC(=O)c6ccc(C(F)(F)F)cc6)cc5)sc4c3)sc2c1S(=O)(=O)O | 4 µM
Cc1ccc2nc(-c3ccc(NC(=O)c4ccc(NS(=O)(=O)c5ccccc5)cc4)cc3)sc2c1S(=O)(=O)O | > 100 µM (inactive)
Cc1ccc2nc(-c3ccc4nc(-c5ccc(NC(=O)c6cc(F)cc(C(F)(F)F)c6)cc5)sc4c3)sc2c1S(=O)(=O)O | > 100 µM (inactive)
Cc1ccc2nc(-c3ccc(NC(=O)c4ccc(NC(=O)OCC5c6ccccc6-c6ccccc65)cc4)cc3)sc2c1S(=O)(=O)O | 27 µM
Cc1ccc2nc(-c3ccc4nc(-c5ccc(NC(=O)c6ccccc6C(F)(F)F)cc5)sc4c3)sc2c1S(=O)(=O)O | 13 µM
Cc1ccc2nc(-c3ccc(NC(=O)c4ccc(NC(=S)Nc5ccccc5)cc4)cc3)sc2c1S(=O)(=O)O | 23 µM
Cc1ccc2nc(-c3ccc(NC(=O)c4ccc(NC(=O)c5ccc(C(F)(F)F)cc5)cc4)cc3)sc2c1S(=O)(=O)O | 23 µM
COc1ccc(S(=O)(=O)Nc2ccc(-c3nc4ccc(-c5nc6ccc(C)c(S(=O)(=O)O)c6s5)cc4s3)cc2)cc1 | 10 µM
CC(=O)Nc1ccc(-c2nc3ccc(-c4nc5ccc(C)c(S(=O)(=O)O)c5s4)cc3s2)cc1 | 17 µM
Cc1ccc2nc(-c3ccc(NC(=O)c4ccc(NC(=O)c5ccc(N)cc5)cc4)cc3)sc2c1S(=O)(=O)O | 17 µM
Cc1ccc2nc(-c3ccc4nc(-c5ccc(NC(=O)c6c(F)cccc6C(F)(F)F)cc5)sc4c3)sc2c1S(=O)(=O)O | 13 µM
Cc1ccc2nc(-c3ccc4nc(-c5ccc(NC(=O)c6cccnc6)cc5)sc4c3)sc2c1S(=O)(=O)O | > 100 µM (inactive)
Cc1ccc(C(=O)Nc2ccc(-c3nc4ccc(-c5nc6ccc(C)c(S(=O)(=O)O)c6s5)cc4s3)cc2)cc1 | 5 µM
Cc1ccc2nc(-c3ccc(NC(=O)c4ccc(NC(=O)c5ccc(NC(=O)OCC6c7ccccc7-c7ccccc76)cc5)cc4)cc3)sc2c1S(=O)(=O)O | 7 µM
Cc1ccc2nc(-c3ccc4nc(-c5ccc(NC(=O)Nc6ccccc6)cc5)sc4c3)sc2c1S(=O)(=O)O | 6 µM
Cc1ccc2nc(-c3ccc4nc(-c5ccc(NC(=O)c6ccncc6)cc5)sc4c3)sc2c1S(=O)(=O)O | inactive
Cc1ccc2nc(-c3ccc4nc(-c5ccc(NC(=O)c6ccc(C(F)(F)F)c(F)c6)cc5)sc4c3)sc2c1S(=O)(=O)O | 10 µM
Cc1ccc2nc(-c3ccc4nc(-c5ccc(N(C)C(=O)c6ccc7ccccc7c6)cc5)sc4c3)sc2c1S(=O)(=O)O | 9 µM
COc1ccc(C(=O)Nc2ccc(-c3nc4ccc(-c5nc6ccc(C)c(S(=O)(=O)O)c6s5)cc4s3)cc2)cc1 | 2 µM
